{
  "source": "ChEMBL document CHEMBL4138271",
  "about": "“Crystal Structures and Human Leukemia Cell Apoptosis Inducible Activities of Parthenolide Analogues Isolated from Piptocoma rufescens” (J Nat Prod, 2018)",
  "key": {"[1]": {"test_system": "MOLM-13", "experiment": "Cytotoxicity against human MOLM13 cells after 72 hrs by MTS assay", "assay_type": "functional, cell-based", "conditions": "MOLM-13, 72 h"}, "[2]": {"test_system": "EOL1", "experiment": "Cytotoxicity against human EOL-1 cells after 72 hrs by MTS assay", "assay_type": "functional, cell-based", "conditions": "EOL1, 72 h"}, "[3]": {"test_system": "MOLM-13", "experiment": "Synergistic antileukemic activity against human MOLM13 cells assessed as concentration required for <= 75% cell survival after 72 hrs in presence of midostaurin by CellTiter 96 AQueous One solution cell proliferation assay", "assay_type": "functional"}, "[4]": {"test_system": "EOL1", "experiment": "Synergistic antileukemic activity against human EOL-1 cells assessed as concentration required for <= 75% cell survival after 72 hrs in presence of midostaurin by CellTiter 96 AQueous One solution cell proliferation assay", "assay_type": "functional"}, "[5]": {"test_system": "MOLM-13", "experiment": "Induction of apoptosis in human MOLM13 cells assessed as live cells at 0.81 uM after 24 hrs by Annexin-V FITC/7-AAD staining based flow cytometric method (reference value: 86.8%)", "assay_type": "functional"}, "[6]": {"test_system": "MOLM-13", "experiment": "Induction of apoptosis in human MOLM13 cells assessed as early apoptotic cells at 0.81 uM after 24 hrs by Annexin-V FITC/7-AAD staining based flow cytometric method (reference value: 11.8%)", "assay_type": "functional"}, "[7]": {"test_system": "MOLM-13", "experiment": "Induction of apoptosis in human MOLM13 cells assessed as late apoptotic cells at 0.81 uM after 24 hrs by Annexin-V FITC/7-AAD staining based flow cytometric method (reference value: 1.43%)", "assay_type": "functional"}, "[8]": {"test_system": "MOLM-13", "experiment": "Induction of apoptosis in human MOLM13 cells assessed as necrotic cells at 0.81 uM after 24 hrs by Annexin-V FITC/7-AAD staining based flow cytometric method (reference value: 0%)", "assay_type": "functional"}, "[9]": {"test_system": "MOLM-13", "experiment": "Induction of apoptosis in human MOLM13 cells assessed as live cells at 1.6 uM after 24 hrs by Annexin-V FITC/7-AAD staining based flow cytometric method (reference value: 86.8%)", "assay_type": "functional"}, "[10]": {"test_system": "MOLM-13", "experiment": "Induction of apoptosis in human MOLM13 cells assessed as early apoptotic cells at 1.6 uM after 24 hrs by Annexin-V FITC/7-AAD staining based flow cytometric method (reference value: 11.8%)", "assay_type": "functional"}, "[11]": {"test_system": "MOLM-13", "experiment": "Induction of apoptosis in human MOLM13 cells assessed as late apoptotic cells at 1.6 uM after 24 hrs by Annexin-V FITC/7-AAD staining based flow cytometric method (reference value: 1.43%)", "assay_type": "functional"}, "[12]": {"test_system": "MOLM-13", "experiment": "Induction of apoptosis in human MOLM13 cells assessed as necrotic cells at 1.6 uM after 24 hrs by Annexin-V FITC/7-AAD staining based flow cytometric method (reference value: 0%)", "assay_type": "functional"}, "[13]": {"test_system": "MOLM-13", "experiment": "Induction of apoptosis in human MOLM13 cells assessed as live cells at 4 uM after 24 hrs by Annexin-V FITC/7-AAD staining based flow cytometric method (reference value: 86.8%)", "assay_type": "functional"}, "[14]": {"test_system": "MOLM-13", "experiment": "Induction of apoptosis in human MOLM13 cells assessed as early apoptotic cells at 4 uM after 24 hrs by Annexin-V FITC/7-AAD staining based flow cytometric method (reference value: 11.8%)", "assay_type": "functional"}, "[15]": {"test_system": "MOLM-13", "experiment": "Induction of apoptosis in human MOLM13 cells assessed as late apoptotic cells at 4 uM after 24 hrs by Annexin-V FITC/7-AAD staining based flow cytometric method (reference value: 1.43%)", "assay_type": "functional"}, "[16]": {"test_system": "MOLM-13", "experiment": "Induction of apoptosis in human MOLM13 cells assessed as necrotic cells at 4 uM after 24 hrs by Annexin-V FITC/7-AAD staining based flow cytometric method (reference value: 0%)", "assay_type": "functional"}, "[17]": {"test_system": "EOL1", "experiment": "Induction of apoptosis in human EOL-1 cells assessed as live cells at 0.81 uM after 24 hrs by Annexin-V FITC/7-AAD staining based flow cytometric method (reference value: 97.5%)", "assay_type": "functional"}, "[18]": {"test_system": "EOL1", "experiment": "Induction of apoptosis in human EOL-1 cells assessed as early apoptotic cells at 0.81 uM after 24 hrs by Annexin-V FITC/7-AAD staining based flow cytometric method (reference value: 1.94%)", "assay_type": "functional"}, "[19]": {"test_system": "EOL1", "experiment": "Induction of apoptosis in human EOL-1 cells assessed as late apoptotic cells at 0.81 uM after 24 hrs by Annexin-V FITC/7-AAD staining based flow cytometric method (reference value: 0.535%)", "assay_type": "functional"}, "[20]": {"test_system": "EOL1", "experiment": "Induction of apoptosis in human EOL-1 cells assessed as necrotic cells at 0.81 uM after 24 hrs by Annexin-V FITC/7-AAD staining based flow cytometric method (reference value: 0.032%)", "assay_type": "functional"}, "[21]": {"test_system": "EOL1", "experiment": "Induction of apoptosis in human EOL-1 cells assessed as live cells at 1.6 uM after 24 hrs by Annexin-V FITC/7-AAD staining based flow cytometric method (reference value: 97.5%)", "assay_type": "functional"}, "[22]": {"test_system": "EOL1", "experiment": "Induction of apoptosis in human EOL-1 cells assessed as early apoptotic cells at 1.6 uM after 24 hrs by Annexin-V FITC/7-AAD staining based flow cytometric method (reference value: 1.94%)", "assay_type": "functional"}, "[23]": {"test_system": "EOL1", "experiment": "Induction of apoptosis in human EOL-1 cells assessed as late apoptotic cells at 1.6 uM after 24 hrs by Annexin-V FITC/7-AAD staining based flow cytometric method (reference value: 0.535%)", "assay_type": "functional"}, "[24]": {"test_system": "EOL1", "experiment": "Induction of apoptosis in human EOL-1 cells assessed as necrotic cells at 1.6 uM after 24 hrs by Annexin-V FITC/7-AAD staining based flow cytometric method (reference value: 0.032%)", "assay_type": "functional"}, "[25]": {"test_system": "EOL1", "experiment": "Induction of apoptosis in human EOL-1 cells assessed as live cells at 4 uM after 24 hrs by Annexin-V FITC/7-AAD staining based flow cytometric method (reference value: 97.5%)", "assay_type": "functional"}, "[26]": {"test_system": "EOL1", "experiment": "Induction of apoptosis in human EOL-1 cells assessed as early apoptotic cells at 4 uM after 24 hrs by Annexin-V FITC/7-AAD staining based flow cytometric method (reference value: 1.94%)", "assay_type": "functional"}, "[27]": {"test_system": "EOL1", "experiment": "Induction of apoptosis in human EOL-1 cells assessed as late apoptotic cells at 4 uM after 24 hrs by Annexin-V FITC/7-AAD staining based flow cytometric method (reference value: 0.535%)", "assay_type": "functional"}, "[28]": {"test_system": "EOL1", "experiment": "Induction of apoptosis in human EOL-1 cells assessed as necrotic cells at 4 uM after 24 hrs by Annexin-V FITC/7-AAD staining based flow cytometric method (reference value: 0.032%)", "assay_type": "functional"}, "[29]": {"test_system": "MOLM-13", "experiment": "Induction of apoptosis in human MOLM13 cells assessed as caspase-3 activation at 10 uM after 72 hrs by immunoblotting analysis", "assay_type": "functional, cell-based", "how_it_was_run": "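MOLM-13 cells treated 72 h with test compounds at 10 μM or PKC412 at 10 nM. Cells washed in ice-cold PBS, lysed at 10^8 cells/mL in NP-40 hypertonic buffer (pH 7.5) with protease/phosphatase inhibitors, then run on SDS-PAGE and PVDF. Blots probed 12 h with rabbit monoclonal cleaved caspase-3 (Asp175), β-actin as loading control. Representative of three independent experiments.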"}, "[30]": {"test_system": "EOL1", "experiment": "Induction of apoptosis in human EOL-1 cells assessed as caspase-3 activation at 10 uM after 72 hrs by immunoblotting analysis", "assay_type": "functional, cell-based", "how_it_was_run": "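EOL-1 cells (RPMI 1640, 10% FBS, 37 °C, 5% CO2) exposed 72 h; compounds at 10 μM, PKC412 at 10 nM. Harvested, PBS-washed, lysed in hypertonic NP-40 buffer with protease/phosphatase inhibitors; SDS-PAGE, PVDF transfer, rabbit monoclonal cleaved caspase-3 (Asp175) antibody 12 h, secondary 1 h, chemiluminescent detection; β-actin loading control. Representative blots of three independent experiments.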"}},
  "note": "Calls of active or inactive are those of the source. No cut-off for these calls is given here.",
  "data": [
    {"compound": "C=C1C(=O)O[C@@H]2C3O[C@]3(C)CC/C=C(\\C)CC[C@@H]12", "note": "(stereo not given in full)", "values": [
      {"measurement": "IC50", "setting": "[1]", "result": 10, "unit": "µM"},
      {"measurement": "IC50", "setting": "[2]", "result": 7.5, "unit": "µM"},
      {"measurement": "Activity", "setting": "[3]", "result": 3.2, "unit": "µM"},
      {"measurement": "Activity", "setting": "[4]", "result": 3.2, "unit": "µM"},
      {"measurement": "Activity", "setting": "[5]", "result": 90.6, "unit": "%"},
      {"measurement": "Activity", "setting": "[6]", "result": 8.23, "unit": "%"},
      {"measurement": "Activity", "setting": "[7]", "result": 1.14, "unit": "%"},
      {"measurement": "Activity", "setting": "[8]", "result": 0.033, "unit": "%"},
      {"measurement": "Activity", "setting": "[9]", "result": 94.3, "unit": "%"},
      {"measurement": "Activity", "setting": "[10]", "result": 4.46, "unit": "%"},
      {"measurement": "Activity", "setting": "[11]", "result": 1.23, "unit": "%"},
      {"measurement": "Activity", "setting": "[12]", "result": 0.044, "unit": "%"},
      {"measurement": "Activity", "setting": "[13]", "result": 92.4, "unit": "%"},
      {"measurement": "Activity", "setting": "[14]", "result": 6.43, "unit": "%"},
      {"measurement": "Activity", "setting": "[15]", "result": 1.02, "unit": "%"},
      {"measurement": "Activity", "setting": "[16]", "result": 0.181, "unit": "%"},
      {"measurement": "Activity", "setting": "[17]", "result": 98.1, "unit": "%"},
      {"measurement": "Activity", "setting": "[18]", "result": 1.56, "unit": "%"},
      {"measurement": "Activity", "setting": "[19]", "result": 0.329, "unit": "%"},
      {"measurement": "Activity", "setting": "[20]", "result": 0.011, "unit": "%"},
      {"measurement": "Activity", "setting": "[21]", "result": 97.2, "unit": "%"},
      {"measurement": "Activity", "setting": "[22]", "result": 2.43, "unit": "%"},
      {"measurement": "Activity", "setting": "[23]", "result": 0.361, "unit": "%"},
      {"measurement": "Activity", "setting": "[24]", "result": 0.043, "unit": "%"},
      {"measurement": "Activity", "setting": "[25]", "result": 97, "unit": "%"},
      {"measurement": "Activity", "setting": "[26]", "result": 2.13, "unit": "%"},
      {"measurement": "Activity", "setting": "[27]", "result": 0.697, "unit": "%"},
      {"measurement": "Activity", "setting": "[28]", "result": 0.118, "unit": "%"},
      {"measurement": "Activity", "setting": "[29]", "result": "Active"},
      {"measurement": "Activity", "setting": "[30]", "result": "Active"}
    ]}
  ]
}
